In ChEMBL document CHEMBL5247578, “Effective synthesis of benzimidazoles-imidazo[1,2-a]pyrazine conjugates: A comparative study of mono-and bis-benzimidazoles for antitumor activity” (Eur J Med Chem, 2019):

Experiments:
Calf thymus DNA [1] = assay: Binding affinity to calf thymus DNA assessed as change in enthalpy at temperature of 298 K by Van't Hoff plot analysis; assay type: nucleic-acid assay; conditions: Bos taurus
U-251 = assay: Antiproliferative activity against human U-251 cells assessed as cell growth at 0.0001 M incubated for 48 hrs by SRB assay relative to control; assay type: functional; conditions: read-out: Activity
UO-31 = assay: Antiproliferative activity against human UO-31 cells assessed as cell growth at 0.0001 M incubated for 48 hrs by SRB assay relative to control; assay type: functional; conditions: read-out: Activity
SW-620 = assay: Growth inhibition against human SW620 cells assessed as total growth inhibitory concentration incubated for 48 hrs by sulforhodamine B assay; assay type: functional
CAKI-1 = assay: Growth inhibition against human CAKI-1 cells assessed as total growth inhibitory concentration incubated for 48 hrs by sulforhodamine B assay; assay type: functional
SK-OV-3 = assay: Growth inhibition against human SK-OV-3 cells assessed as total growth inhibitory concentration incubated for 48 hrs by sulforhodamine B assay; assay type: functional
PC-3 = assay: Antiproliferative activity against human PC-3 cells assessed as cell growth at 0.0001 M incubated for 48 hrs by SRB assay relative to control; assay type: functional; conditions: read-out: Activity
KM12 = assay: Antiproliferative activity against human KM12 cells assessed as cell growth at 0.0001 M incubated for 48 hrs by SRB assay relative to control; assay type: functional; conditions: read-out: Activity
SK-MEL-5 = assay: Antiproliferative activity against human SK-MEL-5 cells assessed as cell growth at 0.00001 M incubated for 48 hrs by SRB assay relative to control; assay type: functional; conditions: read-out: Activity
A549 = assay: Antiproliferative activity against human A549 cells assessed as cell growth at 0.00001 M incubated for 48 hrs by SRB assay relative to control; assay type: functional; conditions: read-out: Activity
Summary of the method: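 NCI-60 five-dose screen over 10^-4–10^-8 M (10-fold dilutions). Cells grown in RPMI 1640 with 5% FBS and 2 mM L-glutamine, seeded at 5,000–40,000 cells/well and preincubated 24 h. Drug from DMSO stock, 48 h at 37 °C, 5% CO2. Adherent cells TCA-fixed and stained with 0.4% SRB; A515 read. Percent growth = (Ti−Tz)/(C−Tz)×100, or (Ti−Tz)/Tz×100 when Ti<Tz.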

MDA-MB-435 = assay: Growth inhibition against human MDA-MB-435 cells assessed as total growth inhibitory concentration incubated for 48 hrs by sulforhodamine B assay; assay type: functional
Calf thymus DNA [2] = assay: Binding affinity to calf thymus DNA assessed as quenching constant at temperature of 318 K by fluorescence spectroscopic method; assay type: nucleic-acid assay; conditions: Bos taurus
HOP-62 = assay: Growth inhibition against human HOP-62 cells assessed as total growth inhibitory concentration incubated for 48 hrs by sulforhodamine B assay; assay type: functional
Calf thymus DNA [3] = assay: Binding affinity to calf thymus DNA assessed as change in entropy at temperature of 298 K by Van't Hoff plot analysis; assay type: nucleic-acid assay; conditions: Bos taurus
NCI-H226 = assay: Growth inhibition against human NCI-H226 cells assessed as total growth inhibitory concentration incubated for 48 hrs by sulforhodamine B assay; assay type: functional
SF-295 = assay: Antiproliferative activity against human SF-295 cells assessed as cell growth inhibition by measuring lethal concentration incubated for 48 hrs by sulforhodamine B assay; assay type: functional; conditions: read-out: LC50 (the source's name)
SF-268 [4] = assay: Antiproliferative activity against human SF-268 cells assessed as cell growth at 0.0000001 M incubated for 48 hrs by SRB assay relative to control; assay type: functional; conditions: dose 100 nM, read-out: Activity
SF-268 [5] = assay: Antiproliferative activity against human SF-268 cells assessed as cell growth at 0.00000001 M incubated for 48 hrs by SRB assay relative to control; assay type: functional; conditions: dose 10 nM, read-out: Activity
HCT-15 = assay: Antiproliferative activity against human HCT-15 cells assessed as cell growth at 0.000001 M incubated for 48 hrs by SRB assay relative to control; assay type: functional; conditions: read-out: Activity
Summary of the method: (§1)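 NCI-60 five-dose screen (10^-4 to 10^-8 M). Cells grown in RPMI 1640 with 5% FBS and 2 mM L-glutamine, plated at 5,000-40,000 cells/well and preincubated 24 h. Drug given from DMSO stock, then 48 h at 37 °C, 5% CO2. For adherent lines, cells fixed with cold TCA, SRB-stained and read at 515 nm. Percent growth taken against time-zero and untreated control.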

LOX IMVI [6] = assay: Growth inhibition against human LOX IMVI cells assessed as total growth inhibitory concentration incubated for 48 hrs by sulforhodamine B assay; assay type: functional
LOX IMVI [7] = assay: Antiproliferative activity against human LOX IMVI cells assessed as cell growth inhibition by measuring lethal concentration incubated for 48 hrs by sulforhodamine B assay; assay type: functional; conditions: read-out: LC50 (the source's name)
ACHN = assay: Growth inhibition against human ACHN cells incubated for 48 hrs by sulforhodamine B assay; assay type: functional
Calf thymus DNA [8] = assay: Binding affinity to calf thymus DNA assessed as fluorescence quenching intensity at 5 uM at temperature of 318 K by fluorescence spectroscopic method relative to control; assay type: nucleic-acid assay; conditions: Bos taurus
LOX IMVI [9] = assay: Antiproliferative activity against human LOX IMVI cells assessed as cell growth at 0.0001 M incubated for 48 hrs by SRB assay relative to control; assay type: functional; conditions: read-out: Activity
NCI/ADR-RES = assay: Antiproliferative activity against human NCI/ADR-RES cells assessed as cell growth at 0.0001 M incubated for 48 hrs by SRB assay relative to control; assay type: functional; conditions: read-out: Activity
COLO 205 = assay: Antiproliferative activity against human COLO 205 cells assessed as cell growth inhibition by measuring lethal concentration incubated for 48 hrs by sulforhodamine B assay; assay type: functional; conditions: read-out: LC50 (the source's name)
Calf thymus DNA [10] = assay: Binding affinity to calf thymus DNA assessed as gibbs free energy change at temperature of 298 K by Van't Hoff plot analysis; assay type: nucleic-acid assay; conditions: Bos taurus
SN12C = assay: Growth inhibition against human SN12C cells assessed as total growth inhibitory concentration incubated for 48 hrs by sulforhodamine B assay; assay type: functional
K562 [11] = assay: Antiproliferative activity against human K562 cells assessed as cell growth at 0.00000001 M incubated for 48 hrs by SRB assay relative to control; assay type: functional; conditions: dose 10 nM, read-out: Activity
SK-MEL-28 = assay: Growth inhibition against human SK-MEL-28 cells assessed as total growth inhibitory concentration incubated for 48 hrs by sulforhodamine B assay; assay type: functional
K562 [12] = assay: Antiproliferative activity against human K562 cells assessed as cell growth inhibition by measuring lethal concentration incubated for 48 hrs by sulforhodamine B assay; assay type: functional; conditions: read-out: LC50 (the source's name)
HT-29 = assay: Antiproliferative activity against human HT-29 cells assessed as cell growth at 0.000001 M incubated for 48 hrs by SRB assay relative to control; assay type: functional; conditions: read-out: Activity; summary of the method: as §1
SNB-19 = assay: Antiproliferative activity against human SNB-19 cells assessed as cell growth at 0.00001 M incubated for 48 hrs by SRB assay relative to control; assay type: functional; conditions: read-out: Activity
NCI-H460 = assay: Antiproliferative activity against human NCI-H460 cells assessed as cell growth at 0.000001 M incubated for 48 hrs by SRB assay relative to control; assay type: functional; conditions: read-out: Activity
OVCAR-5 = assay: Growth inhibition against human OVCAR-5 cells incubated for 48 hrs by sulforhodamine B assay; assay type: functional
OVCAR-4 = assay: Growth inhibition against human OVCAR-4 cells incubated for 48 hrs by sulforhodamine B assay; assay type: functional
NCI-H522 = assay: Antiproliferative activity against human NCI-H522 cells assessed as cell growth at 0.0001 M incubated for 48 hrs by SRB assay relative to control; assay type: functional; conditions: read-out: Activity

Which results are given for `COc1ccc(-c2cn3ccnc3c(-c3ccc4ncn(C5CCCCC5)c4c3)n2)cc1`?
deltaH (Calf thymus DNA [1]): -69.3 kcal/mol; growth at 100 µM (U-251): 6%; growth at 100 µM (UO-31): 26%; TGI (SW-620): > 100 µM; TGI (CAKI-1): > 100 µM; TGI (SK-OV-3): 7.64 µM; growth at 100 µM (PC-3): 24%; growth at 100 µM (KM12): 10%; growth at 10 µM (SK-MEL-5): -40%; growth at 10 µM (A549): 14%; TGI (MDA-MB-435): > 100 µM; Kq (Calf thymus DNA [2]): 0.73 10^12/M/s; TGI (HOP-62): > 100 µM; deltaS (Calf thymus DNA [3]): -206 cal/mol/K; TGI (NCI-H226): > 100 µM; CC50 (SF-295): > 100 µM; growth at 0.1 µM (SF-268 [4]): 92%; growth at 0.01 µM (SF-268 [5]): 96%; growth at 1 µM (HCT-15): 42%; TGI (LOX IMVI [6]): > 100 µM; CC50 (LOX IMVI [7]): > 100 µM; GI50 (ACHN): 0.692 µM; Activity (Calf thymus DNA [8]): 60%; growth at 100 µM (LOX IMVI [9]): 19%; growth at 100 µM (NCI/ADR-RES): 3%; CC50 (COLO 205): > 100 µM; deltaG (Calf thymus DNA [10]): -7.91 kcal/mol; TGI (SN12C): > 100 µM; growth at 0.01 µM (K562 [11]): 105%; TGI (SK-MEL-28): > 100 µM; CC50 (K562 [12]): > 100 µM; growth at 1 µM (HT-29): 20%; growth at 10 µM (SNB-19): 22%; growth at 1 µM (NCI-H460): 35%

Which results are given for `c1ccc(Cn2cnc3ccc(-c4nc(-c5ccc6c(c5)ncn6C5CCCCC5)cn5ccnc45)cc32)cc1`?
TGI (CAKI-1): > 100 µM; growth at 100 µM (PC-3): -3%; growth at 100 µM (KM12): -7%; growth at 10 µM (SK-MEL-5): -90%; growth at 10 µM (A549): -46%; GI50 (OVCAR-5): 2.64 µM; growth at 0.1 µM (SF-268 [4]): 94%; GI50 (OVCAR-4): 3.06 µM; growth at 0.01 µM (SF-268 [5]): 96%; growth at 100 µM (NCI-H522): -42%; growth at 1 µM (HCT-15): 65%; GI50 (ACHN): 3.08 µM; growth at 1 µM (HT-29): 88%; growth at 10 µM (SNB-19): 28%; growth at 1 µM (NCI-H460): 96%
